Laboratory results reported in PMC9675722 (Cell chemical biology, 2022).
pEC50, pIC50, pKd: −log10 of the molar value. Where two headings read alike, the source gives them in different places.

How the values were obtained:
[1] = biological target: T1, ERK5 (Homo sapiens, UniProt Q13164); assay: KdELECT biochemical binding assay; settings: for binding affinity for ERK5 (in words): Table S1
In short: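 Binding constants to ERK5 were determined in an outsourced KdELECT kinase binding assay from an 11-point dose–response curve.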

[2] = biological target: T1, ERK5; assay: ERK5 degradation in MOLT4 cells; type: cell-based; settings: for DC50: read-out: DC50 of ERK5 degradation, 5-hour treatment
[3] = biological target: BRD4 (Homo sapiens, UniProt O60885); assay: BRD4 immunoblot in MOLT4 cells; type: cell-based; settings: 5 hours
In short: (§1)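 MOLT4 cells (RPMI, 10% heat-inactivated FBS, pen-strep, 37 °C, 5% CO2) were exposed to test compound at a range of concentrations for 5 h. Lysis was in M-PER with protease and phosphatase inhibitors, and lysates were BCA-normalised. Samples were run on 4–12% Bis-Tris gels and blotted to nitrocellulose. ERK5, BRD4, AURKA and actin antibodies were applied overnight at 4 °C. Detection was by IRDye secondaries. Blots are representative of 2–3 biological replicates.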

[4] = biological target: T2, AURKA (Homo sapiens, UniProt O14965); assay: AURKA immunoblot in MOLT4 cells; type: cell-based; settings: 5 hours
T2 sequence (O14965 1-403): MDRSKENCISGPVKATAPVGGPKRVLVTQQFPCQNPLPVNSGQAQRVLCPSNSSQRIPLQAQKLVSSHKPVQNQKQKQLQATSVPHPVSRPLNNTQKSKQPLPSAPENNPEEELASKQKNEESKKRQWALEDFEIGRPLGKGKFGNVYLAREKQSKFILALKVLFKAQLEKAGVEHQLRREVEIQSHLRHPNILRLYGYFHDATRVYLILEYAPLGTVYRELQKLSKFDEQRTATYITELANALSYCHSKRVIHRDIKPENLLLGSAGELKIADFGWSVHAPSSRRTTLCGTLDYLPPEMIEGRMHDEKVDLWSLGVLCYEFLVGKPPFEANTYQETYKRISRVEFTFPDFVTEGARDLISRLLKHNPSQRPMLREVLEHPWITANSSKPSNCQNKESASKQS
In short: as §1

[5] = test system: MOLT4 cells; assay: global quantitative TMT MS proteomics in MOLT4 cells; type: cell-based, Human; settings: MOLT4, 250 nM, 5 hours
In short: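 MOLT4 cells were treated for 5 h with test compound (250 nM, or 100 nM for one degrader) or DMSO (biological triplicate), then harvested by centrifugation. TMT-labelled tryptic peptides were analysed by LC-MS3 on an Orbitrap Fusion Lumos using a 190 min 6–27% acetonitrile gradient. Spectra were searched against Swissprot human. Proteins with ≥2 unique peptides were kept, and abundance relative to DMSO was computed by limma.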

[6] = test system: MOLT4 cells; assay: CellTiter-Glo proliferation assay, MOLT4; type: cell-based, Human; settings: for pEC50: read-out: anti-proliferative EC50
[7] = test system: ERK5; settings: read-out: reported IC50 for ERK5; ref Wang et al., 2018; cited from earlier work
[8] = test system: BRD4 and other members of the BET family proteins; settings: ref Wang et al., 2018; cited from earlier work
[9] = test system: IL-6 secretion; assay: IL-6 ELISA, LPS-stimulated HUVECs; type: cell-based, Human; settings: LPS 10 μg/mL 6 hours
In short: (§2)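 HUVECs were seeded at 30,000–60,000 cells/well and pre-treated with test compound for 5 or 24 h. They were then stimulated with E. coli O111:B4 LPS at 10 μg/mL for 6 h. Secreted IL-6 or IL-8 in the supernatant was quantified by sandwich ELISA kits per the manufacturer. Statistics used two-way ANOVA with Bonferroni correction.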

[10] = test system: IL-8 secretion; assay: IL-8 ELISA, LPS-stimulated HUVECs; type: cell-based, Human; settings: LPS 10 μg/mL 6 hours
In short: as §2

[11] = test system: BT-474 cells; assay: CellTiter-Glo proliferation assay, BT-474; type: cell-based, Human; settings: for pEC50: Homo sapiens, BT-474, 72 h, read-out: anti-proliferative EC50
[12] = test system: SNU-449 cells; assay: CellTiter-Glo proliferation assay, SNU-449; type: cell-based, Human; settings: for pEC50: Homo sapiens, SNU-449, 72 h, read-out: anti-proliferative EC50
[13] = test system: IL-6 stimulated MM.1S cells; assay: IL-6-induced MM.1S proliferation; type: cell-based, Human; settings: 500 nM and 1 μM, 5 nM IL-6, 3d
In short: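 MM.1S cells at 10,000 cells/well were pre-treated for 5 h with test compound at 500 nM or 1 μM. Recombinant human IL-6 (5 nM) was then added. After 72 h, proliferation was read by CellTiter-Glo. Data are mean with standard deviation of three biological replicates.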

[14] = test system: panel of 468 kinases; assay: scanMAX KINOMEscan selectivity panel; type: binding; settings: 1 μM

T1 sequence (Q13164 whole entry): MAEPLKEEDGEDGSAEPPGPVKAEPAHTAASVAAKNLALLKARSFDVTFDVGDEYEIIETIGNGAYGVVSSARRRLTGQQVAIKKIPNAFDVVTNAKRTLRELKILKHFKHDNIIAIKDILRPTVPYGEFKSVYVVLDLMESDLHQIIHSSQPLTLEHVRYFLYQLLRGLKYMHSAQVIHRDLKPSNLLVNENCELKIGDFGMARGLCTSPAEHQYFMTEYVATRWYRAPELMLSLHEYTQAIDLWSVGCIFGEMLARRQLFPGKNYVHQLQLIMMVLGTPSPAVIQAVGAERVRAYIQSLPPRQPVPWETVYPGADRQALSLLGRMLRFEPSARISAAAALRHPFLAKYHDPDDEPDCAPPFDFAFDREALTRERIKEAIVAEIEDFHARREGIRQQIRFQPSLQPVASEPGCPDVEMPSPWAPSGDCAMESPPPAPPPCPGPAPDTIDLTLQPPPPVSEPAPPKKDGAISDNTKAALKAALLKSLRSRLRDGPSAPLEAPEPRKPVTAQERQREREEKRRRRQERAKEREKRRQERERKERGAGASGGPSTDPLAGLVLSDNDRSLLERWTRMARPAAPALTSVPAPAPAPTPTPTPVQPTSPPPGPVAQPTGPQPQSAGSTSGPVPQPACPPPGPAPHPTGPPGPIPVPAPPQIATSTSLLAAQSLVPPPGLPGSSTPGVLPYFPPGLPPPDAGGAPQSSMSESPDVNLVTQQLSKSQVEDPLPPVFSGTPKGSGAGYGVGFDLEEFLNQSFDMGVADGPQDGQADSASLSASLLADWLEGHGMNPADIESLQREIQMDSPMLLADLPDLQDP

binding affinity for ERK5 (in words) [1]	SMILES	IL-6 secretion upon LPS stimulation ([9]; 5-hour pre-treatment)	IL-6 secretion upon LPS stimulation ([9]; 24-hour pre-treatment)	IL-8 secretion upon LPS stimulation ([10]; 5-hour pre-treatment)	IL-8 secretion upon LPS stimulation ([10]; 24-hour pre-treatment)	pEC50 ([6]; Homo sapiens, MOLT-4, 72 h)	pEC50 [11]	pEC50 [12]	further results
high binding affinities	Cc1ncsc1-c1ccc([C@H](C)NC(=O)[C@@H]2C[C@@H](O)CN2C(=O)[C@@H](NC(=O)CCCCCN2CCN(C(=O)c3ccc(Nc4ncc5c(n4)N(C4CCCC4)c4ccccc4C(=O)N5C)cc3)CC2)C(C)(C)C)cc1 [INY-05-091, (2S,4R)-1-((S)-2-(6-(4-(4-((11-cyclopentyl-5-methyl-6-oxo-6,11-dihydro-5H-benzo[e]pyrimido[5,4-b][1,4]diazepin-2-yl)amino)benzoyl)piperazin-1-yl)hexanamido)-3,3-dimethylbutanoyl)-4-hydroxy-N-((S)-1-(4-(4-methylthiazol-5-yl)phenyl)ethyl)pyrrolidine-2-carboxamide]	–	–	–	–	–	–	–	DC50 [2]: 0.167 µM; BRD4 protein levels [3]: potent BRD4 degradation; AURKA protein levels [4]: validated through immunoblot analysis; AURKA protein abundance, proteomics [5]: induced downregulation; BRD3 and BRD4 protein abundance, proteomics [5]: additional downregulated targets; ERK5 (MAPK7) protein abundance, proteomics [5]: potent downregulation; anti-proliferative activity (in words) ([6]; MOLT4, 3 days): potent anti-proliferative activities
–	CCC(C)N1c2ccccc2C(=O)N(C)c2cnc(Nc3ccc(C(=O)N4CCC(N5CCN(C)CC5)CC4)cc3OC)nc21 (centres unmarked) [JWG-071]	–	–	–	–	–	–	–	pEC50 ([6]; MOLT4, 3 days): 5.62; pIC50 [7]: 7.06; binding to off-target BET family proteins [8]: significantly reduced affinity
–	CCOc1cc(N2CCC(O)CC2)ccc1Nc1ncc2c(n1)N(C)c1ccccc1C(=O)N2C [XMD8-92]	reduced	significantly reduced	reduced	significantly reduced	–	–	–	–
–	CN1CCN(c2cnc3c(C4CCN(C(=O)c5ccc(OC(F)(F)F)cc5N)CC4)ncnc3c2)CC1 [BAY-885]	no effect	no effect	no effect	no effect	< 5.00	< 4.70	< 4.70	pKd [1]: 9.00; effect on IL-6-induced proliferation [13]: no effect
–	CCOc1cc(C(=O)N2CCC(N3CCN(C)CC3)CC2)ccc1Nc1ncc2c(n1)N(C1CCCC1)c1ccccc1C(=O)N2C [XMD17-109]	reduced	significantly reduced	reduced	significantly reduced	–	–	–	anti-proliferative activity (in words) ([6]; MOLT4, 3 days): potent anti-proliferative activities; anti-proliferative effect (in words) ([11]; BT-474, 3d treatment): the only compound to display anti-proliferative effects; anti-proliferative effect (in words) ([12]; SNU-449, 3d treatment): the only compound to display anti-proliferative effects; binding to off-target BET family proteins [8]: binds to and inhibits BRD4 and other members of the BET family proteins
–	Cc1ncsc1-c1ccc([C@H](C)NC(=O)[C@H]2C[C@H](O)CN2C(=O)[C@@H](NC(=O)CCCCCN2CCN(c3ccc4c(C5CCN(C(=O)c6ccc(OC(F)(F)F)cc6N)CC5)ncnc4c3)CC2)C(C)(C)C)cc1 [INY-06-089, (2R,4S)-1-((S)-2-(6-(4-(4-(1-(2-amino-4-(trifluoromethoxy)benzoyl)piperidin-4-yl)quinazolin-7-yl)piperazin-1-yl)hexanamido)-3,3-dimethylbutanoyl)-4-hydroxy-N-((S)-1-(4-(4-methylthiazol-5-yl)phenyl)ethyl)pyrrolidine-2-carboxamide]	no effect	–	no effect	–	–	< 4.70	< 4.70	potential off-target kinases [14]: also inhibits the same kinases; ERK5 downregulation ([2]; 5 hours, concentrations up to 5 μM): unable to induce ERK5 downregulation
high binding affinity	CN1CCN(c2ccc3c(C4CCN(C(=O)c5ccc(OC(F)(F)F)cc5N)CC4)ncnc3c2)CC1 [INY-06-086, (2-amino-4-(trifluoromethoxy)phenyl)(4-(7-(4-methylpiperazin-1-yl)quinazolin-4-yl)piperidin-1-yl)methanone]	–	–	–	–	–	< 4.70	< 4.70	biochemical selectivity profile across the kinome ([14]; 468 kinases): similarly selective for ERK5 as BAY-885
–	CCOc1cc(C(=O)N2CCC(N3CCN(C)CC3)CC2)ccc1Nc1ncc2c(n1)N(S(C)(=O)=O)c1ccccc1C(=O)N2C [AX15836, reference compound]	–	–	–	–	< 5.00	< 4.70	< 4.70	effect on IL-6-induced proliferation [13]: no effect
high binding affinities	CCC(C)N1c2ccccc2C(=O)N(C)c2cnc(Nc3ccc(C(=O)N4CCN(CCCCCC(=O)N[C@H](C(=O)N5C[C@H](O)C[C@H]5C(=O)N[C@@H](C)c5ccc(-c6scnc6C)cc5)C(C)(C)C)CC4)cc3)nc21 (stereo partly drawn) [INY-05-128, (2S,4R)-1-((2S)-2-(6-(4-(4-((11-(sec-butyl)-5-methyl-6-oxo-6,11-dihydro-5H-benzo[e]pyrimido[5,4-b][1,4]diazepin-2-yl)amino)benzoyl)piperazin-1-yl)hexanamido)-3,3-dimethylbutanoyl)-4-hydroxy-N-((S)-1-(4-(4-methylthiazol-5-yl)phenyl)ethyl)pyrrolidine-2-carboxamide]	–	–	–	–	5.96	–	–	DC50 [2]: 0.281 µM; BRD4 protein levels [3]: no effect; AURKA protein levels [4]: validated through immunoblot analysis; AURKA protein abundance, proteomics [5]: induced downregulation; ERK5 (MAPK7) protein abundance, proteomics [5]: potent downregulation
